# Screens (PubChem)
# Shown are actives, neighbours in structure and some others; about 3.5% of the full set was active somewhere.
# Cneo AK release: causes C. neoformans cell lysis; adenylate kinase release luminescence, 4 h; normalised: neutral wells 0, clomiphene wells 100; lysis activity, % at 15 µM; 360,000 tested, 0.2% active; AID 651654;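 active = mean lysis activity across replicates of at least 80%, whatever share of replicates individually reach that level; inactive = mean lysis activity below 80%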
#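 Material: C. neoformans cells; Schedule: 4 h static compound exposure, 37 °C, read 1 h post-reagent; Measured by: adenylate kinase release luminescence; Read-out: signal increase indicating cell lysis; Controls: Clomiphene as positive lysis control.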
# HIV Env fusion: HIV envelope-mediated fusion inhibition | HeLa-JRFL Env/CEM21 cell fusion, luciferase | inhibition, % at 12.3 µM | 360,000 tested, 1.1% active | AID 651610;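 active = mean replicate inhibition score of at least 50 and every replicate individually at or above 50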
# PGC1a acetyl inh: lowers PGC1a acetylation signal in U2OS cells | AlphaScreen anti-acetyl-lysine; with virally co-expressed GCN5 acetyltransferase | inhibition, % at 15.6 µM | 350,000 tested, 0.17% active | AID 651687;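 active = every replicate shows inhibition of at least 40%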
# FGF22 binding: binders of recombinant human FGF22 by thermal shift; Q9HCT0; SYPRO orange fluorescence; percent of sucrose octasulfate shift, DMSO zero; activity (Tm shift, normalised), % at 9.99 µM; 340,000 tested, 1.5% active; AID 651658;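 active = mean Tm shift, scaled 0 neutral to 100 positive control, at about 1.3% or above, every replicate too, limit read from the data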
# Target sequence (Q9HCT0 whole entry, looked up): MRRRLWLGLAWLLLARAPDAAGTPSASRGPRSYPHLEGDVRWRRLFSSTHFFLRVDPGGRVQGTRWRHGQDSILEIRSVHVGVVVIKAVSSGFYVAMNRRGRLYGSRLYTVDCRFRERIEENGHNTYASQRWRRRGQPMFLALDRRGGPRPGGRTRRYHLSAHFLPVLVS
# rRNA inh HTS: inhibitors of bacterial rRNA selective over humanized ribosomes | E. coli WT GFP vs humanized-ribosome RFP mutants, fluorescence, 24 h; stronger effect = lower value; DMSO median 0, no signal -100 | GFP signal change (wild-type ribosome), % (concentration not given with the values) | 350,000 tested, 1.6% active | AID 720706;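 active = significant combined selectivity score with lowered wild-type GFP, culture density cut under 30%, mutant RFP and density less affected; inactive = any of these conditions unmet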
# ERAP1 inh: ERAP1 (human) enzyme inhibition; inhibition, % at 10.7 µM; 340,000 tested, 0.15% active; Q9NZ08; recombinant ERAP1, Leu-AMC fluorescence, 60 min; AID 652197;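 active = mean replicate inhibition of at least 30%, or all replicates individually reaching that 30% level; inactive = mean below 30% and not every replicate reaching it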
# A number is an active result; i = inactive; nt = no result given; ! = a repeat was not active; [ ] = another dose, or the depositor's remark.
SMILES,Cneo AK release,HIV Env fusion,PGC1a acetyl inh,FGF22 binding,rRNA inh HTS,ERAP1 inh
Nc1ccc(NC(=O)c2ccco2)c(Cl)c1,i,i,i,44,i,i
COC(=O)C1=C(C)NC2=C(C(=O)CCC2)C1c1ccc(-c2ccsc2C(=O)OC)o1 (stereo unspecified),nt,i,nt,i,-24.0,i
COc1ccc(S(=O)(=O)Nc2ccc3c(c2)C(=O)N([C@H](C)CO)C[C@@H](C)[C@H](CN(C)Cc2ccc(C(F)(F)F)cc2)OCCCC[C@@H](C)O3)cc1,i,63.7[16.7 µM],i,i,i,i
c1coc(-c2nc3c4ccccc4ccn3c2Cc2ccsc2)c1,nt,63.4,nt,i,i,i
CCN1CCN(CC(O)COC(c2ccccc2)c2ccccc2)CC1 (stereo unspecified),i,i,i,44,i,i
COC(=O)[C@@]1(C)[C@H]2C(=O)N(Cc3ccccc3)C(=O)[C@H]2[C@H]2CN=C(SCc3ccc(Cl)cc3)N21,i,79,i,i,-21,i
Clc1ccccc1CSc1nnc(-c2ccccn2)n1Cc1ccco1,i,66,i,nt,nt,nt
Cc1ccc(NC(=O)c2cc(-c3cc(Cl)ccc3C)n[nH]2)cc1NS(C)(=O)=O,i,65.0,i,i,i,i
COc1ccc(OC)c(NC(=O)C2(C)CCN2CCOc2ccccc2)c1 (stereo unspecified),i,66,i,i,i,i
O=S(=O)(Nc1nc2ccccc2nc1OCC(F)(F)F)c1cccs1,i,i,i,45.1,i,i
O=C(CCCC(=O)N/N=C\c1ccccn1)N/N=C\c1ccccn1,nt,i,nt,i,nt,i
CCc1ccc(/C=C2\SC(N3CCCC3)=NC2=O)cc1,nt,i,i,i,-15.2,i
Cc1cccc(-c2c3c(=O)n(C)c(=O)n(C)c3cn2-c2ccccc2O)c1,nt,nt,i,nt,nt,nt
CS(=O)(=O)N(CC(=O)NCCSc1ccccn1)c1ccc(F)cc1,nt,i,nt,43,i,i
Nc1nn(-c2ccccc2)c(N)c1N=Nc1cccc(F)c1,i,i,i,i,-36,nt
COc1ccc(CNC(=O)C[C@H]2C[C@H](C(=O)N3CCCCC3)[C@@]3(CCc4ccccc4)c4[nH]c5ccc(Cl)cc5c4CCN3C2=O)cc1OC,i,i,i,i,i,nt
O=C(O)CSc1c2c(nc3cc(C(=O)N4CCOCC4)ccc13)CCCC2,i,i,i,nt,nt,nt
COc1cc(/C=C2\SC(N)=NC2=O)cc(OC)c1,i,59,i,i,i,i
CCOC(=O)C1OC2(CCCC2)OC1C(=O)OCC (stereo unspecified),nt,i,i,i,i,i
Cn1cccc1-c1cc(C(=O)N/N=C/C=C/c2ccccc2)[nH]n1,nt,i,i,1.7,i,i
Cc1ccc(NC(=O)CSc2ccc(-c3cccnc3)nn2)c(C)c1,i,i,i,i,i,i
Cc1cccc(C)c1OC(=O)Cc1ccccc1[N+](=O)[O-],i,i,nt,i,i,i
CCNc1nc(NCC)n2c(SCC(=O)Nc3cccc(Cl)c3)nnc2n1,i,nt,nt,nt,nt,nt
O=S(=O)(c1ccccc1)N1[C@@H]2CNC[C@H]1C2c1ccc(-c2ccc(F)cc2)cc1 (stereo partly specified),nt,nt,i,i,i,nt
Cc1ccc(NC(=O)OCc2cn(-c3ccc(Cl)cc3)nn2)cc1,i,i,nt,nt,nt,nt
SMILES,Cneo AK release,HIV Env fusion,PGC1a acetyl inh,FGF22 binding,rRNA inh HTS,ERAP1 inh
CN1C(=O)c2cc(NC(=O)c3cccc(C(F)(F)F)c3)ccc2OC[C@H]2O[C@H](CC(=O)O)CC[C@H]21,i,i,nt,i,i,i
Cc1ccccc1CN1CCN(C(=O)c2cccc3ccccc23)CC1,i,i,i,i,-22,i
COc1ccc(/C=C2\SC(=S)N(CCC(=O)Nc3ccccc3C(=O)O)C2=O)cc1,i,i,i,i,i,i
C[C@@H]1CN([C@@H](C)CO)C(=O)c2cccc(NC(=O)C3CC3)c2O[C@H]1CN(C)S(=O)(=O)c1ccccc1,i,i,nt,i,i,i
O=C(NN=C1c2ccccc2-c2ccccc21)c1ccccc1Br,i,nt,66.1,i,i,i
COc1ccc2cc(C#N)c(Nc3cccc(F)c3)nc2c1,nt,i,i,43.6,i,i
O=C(c1cccc(NC2=NC3CS(=O)(=O)CC3S2)c1)N1CCN(c2ccc(F)cc2)CC1 (stereo unspecified),i,i,i,i,i,i
O=C(c1ccccc1)N1CC2(C1)[C@@H](c1ccccc1)[C@@H](CO)N2Cc1cc(F)ccc1F,nt,nt,i,i,i,i
CCOc1cc(-c2cc(-c3ccc(N)cc3)nc(N)c2C#N)ccc1O,i,nt,i,nt,nt,nt
CC(C)(C)c1ccc(OCCC(=O)OCC(=O)Nc2ccc(N3CCOCC3)cc2)cc1,i,nt,i,i,i,i
O=C(COC(=O)c1cccnc1)Nc1ccc2c(c1)OCO2,nt,i,i,43.3,i,i
C[C@@H]1CN([C@@H](C)CO)S(=O)(=O)c2ccc(-c3cncnc3)cc2O[C@H]1CN(C)C,i,i,i,i,i,i
Cc1nn(-c2ccccc2)c(Cl)c1CN(C(=O)CCl)c1ccc(Cl)cc1,i,i,nt,i,-32,i
FC(F)Oc1ccc(C2N=C(c3ccccc3)NO2)cc1 (stereo unspecified),i,i,i,i,i,i
O=C(CNc1ccc(Cl)cc1)c1ccc(Br)cc1,i,i,nt,i,nt,i
O=C(Nc1ccccc1C(=O)NC(Cc1ccccc1)C(=O)NC1CCCCC1)c1ccccc1 (stereo unspecified),nt,66,nt,nt,nt,nt
Cc1cccc(-c2ccc([C@@H]3[C@H]4CN(C(=O)c5ccc6c(c5)OCO6)CCCCN4[C@H]3CO)cc2)c1,86,nt,i,i,i,i
CCN(CC)S(=O)(=O)c1ccc(C(=O)NNC(=O)c2cccs2)cc1,i,i,nt,nt,nt,nt
CC(C)C1C(c2ccccc2)N(C)C(c2ccccc2)CC1(O)c1ccccc1 (stereo unspecified),i,nt,i,i,-30,i
CC1=C(C(=O)OCCOc2ccccc2)C(c2coc3ccccc3c2=O)C2=C(CCCC2=O)N1 (stereo unspecified),nt,57,i,i,i,i
CC1=CC(=O)C2=C(C)CCC3C(C)C(=O)OC3C12 (stereo unspecified),i,nt,i,i,i,i
COc1ccccc1C(=O)N1C[C@H]2[C@@H](c3ccccc31)[C@@H](CO)N2C(=O)Cc1ccccc1,101,nt,i,i,i,i
COc1ccc(CCNC(=O)C2CCN(C(=O)c3cccc(Cl)c3)CC2)cc1OC,i,i,i,i,i,i
COc1cc(C2c3[nH]c4ccccc4c3CCN2Cc2cn(C)nc2C)ccc1F (stereo unspecified),nt,i,nt,i,i,i
O=C(/C=C/Nc1ccccc1C(=O)O)c1cccs1,nt,i,nt,nt,nt,nt
CC1CC(C)(C)NC(=S)O1 (stereo unspecified),nt,i,i,43!,i,i
CCOc1cc(/C=N\Nc2ccc([N+](=O)[O-])cc2)ccc1OCC(=O)Nc1ccc(C)c(C)c1,i,nt,i,nt,nt,nt
